Data on 2 compounds can be found in article PMC2266610 (The Journal of General Physiology, 2005).

Entries after “also recorded” stand apart in the source; their conditions may differ.

For the assay, the target named is T1, homomeric (CNGA1) rod CNG channel (Bos taurus, UniProt Q00194).
T1 sequence (Q00194 1-690): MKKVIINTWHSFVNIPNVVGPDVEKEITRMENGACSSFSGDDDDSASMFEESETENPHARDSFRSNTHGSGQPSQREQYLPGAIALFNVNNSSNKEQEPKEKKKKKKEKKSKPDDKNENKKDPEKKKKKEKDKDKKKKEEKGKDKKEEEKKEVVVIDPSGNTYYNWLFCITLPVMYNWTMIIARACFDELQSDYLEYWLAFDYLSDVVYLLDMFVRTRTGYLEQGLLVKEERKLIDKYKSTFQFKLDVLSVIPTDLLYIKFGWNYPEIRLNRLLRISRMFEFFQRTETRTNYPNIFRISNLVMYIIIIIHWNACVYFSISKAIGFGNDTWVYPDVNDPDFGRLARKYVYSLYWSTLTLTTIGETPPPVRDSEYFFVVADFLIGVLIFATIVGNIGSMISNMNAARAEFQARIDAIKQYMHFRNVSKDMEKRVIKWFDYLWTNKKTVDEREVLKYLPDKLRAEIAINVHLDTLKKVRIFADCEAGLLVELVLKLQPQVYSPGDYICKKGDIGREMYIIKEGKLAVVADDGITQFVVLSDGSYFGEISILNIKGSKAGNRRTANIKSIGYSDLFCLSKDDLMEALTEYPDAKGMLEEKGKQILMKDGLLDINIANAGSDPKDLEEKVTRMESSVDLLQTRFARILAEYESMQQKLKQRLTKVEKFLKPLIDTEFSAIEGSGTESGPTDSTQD
In kind it is biochemical, bovine. The conditions noted are these: saturating (2 mM) cGMP; for Inhibitory potency: result in words. In short, it runs like this:
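CNGA1 cRNA was injected into Xenopus oocytes (16°C, 3–12 d). Inside-out patches at room temperature were held in low-divalent Na solution (pH 7.2), with 2 mM cGMP intracellular and niflumic acid extracellular. Retinoid from ethanol stocks was mixed into the bath under dim light after phosphatase-driven affinity shifts finished. Current at +100 mV was taken at ~1 h steady state, leak-subtracted, normalized to pre-drug current, and Hill-fitted.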

With `CC(=O)/C=C/C1=C(C)CCCC1(C)C` [β-ionone], the Inhibitory potency entry is reported as “No inhibition”. Moreover, for the setting “10 μM, after 1 h”, the “Inhibition of current at 10 μM retinoid” value was “unable to inhibit; also recorded: no change in current”.

Take `CC1=C(/C=C/C(C)=C/C=C/C(C)=C/C(=O)O)C(C)(C)CCC1` [RA, all-trans-retinoic acid]: the Inhibitory potency entry is given as “No inhibition”. The “Inhibition of current at 400 nM retinoid” value (400 nM, after 1 h, representative patch) is on record as “did not inhibit; also recorded: no inhibition”.
